# Results of several laboratories.
# Protocols differ between the studies behind these lines.
# Target: cAMP-dependent protein kinase catalytic subunit beta (PRKACB, Homo sapiens, UniProt P22694)
Compound,observed,mode,method,concentration,quantity,result
C[C@H](c1ccnc(Nc2nc3ccc(-c4cc(N(C)C)ncn4)cc3[nH]2)c1)N1CCN(C(=O)CC(F)(F)F)CC1,cell-free assay,,competition with immobilised ligand,0.1 µM,remaining binding,100%
COc1cc(-c2cc(-c3ccc(N4CCNCC4)cc3)cnc2C)cc(OC)c1OC,enzyme activity,inhibitor,,1 µM,inhibition,3%
Cn1cnc(Br)c1C1=CN(c2ncnc3[nH]cnc23)CCS1,enzyme activity,inhibitor,radiometric,50 nM,inhibition,18.7%
COc1cc(Cl)c(C(=O)N[C@@H](CN[C@H]2CC[C@@H](N)CC2)Cc2ccc(C#N)cc2)cc1-c1ccc(CN[C@H](C)c2ccc(C)cc2)o1,enzyme activity,inhibitor,,1 µM,remaining activity,66%
Cc1ccc(C(=O)NCc2ccsc2)cc1C#Cc1cn(C(C)C)c2ncnc(N)c12,enzyme activity,inhibitor,,1 µM,activity vs control,111%
Cc1sc(C(=O)NC2COC2)cc1-n1cc(NC(=O)Nc2c(F)cccc2Cl)cn1,enzyme activity,inhibitor,,10 µM,remaining activity,104%
CC(C)(O)[C@H]1CC[C@H](Nc2ccc3ncc(-c4cccc(C(F)(F)F)c4)n3n2)CC1,enzyme activity,inhibitor,,1 µM,remaining activity,97.7%
Cc1ccc(C(=O)Nc2ccc(CN3CCN(C)CC3)c(C(F)(F)F)c2)cc1C#Cc1cnc2cccnn12,enzyme activity,inhibitor,,23.5 nM,remaining activity,83%
O=C(Nc1cccnn1)N1CCC(=Cc2cccc(Oc3ccc(C(F)(F)F)cn3)c2)CC1,cell-free assay,,competition with immobilised ligand,1 µM,remaining binding,100%
O=C(Nc1cnn(-c2csc(C(=O)NC3COC3)c2)c1)Nc1ccccc1Cl,enzyme activity,inhibitor,,5 µM,remaining activity,99%
Nc1ncnc2occ(-c3ccc(NC(=O)Nc4cc(C(F)(F)F)ccc4F)cc3)c12,enzyme activity,inhibitor,,20 µM,remaining activity,22%
C[C@@H]1CN(c2cc(-c3nn(C)c4ccc(OC5(C)CC5)cc34)ncn2)C[C@H](C)O1,cell-free assay,,competition with immobilised ligand,1 µM,remaining binding,100%
CN1CC(Oc2cnc(C#N)cc2-c2ccn3nc(NC(=O)C4CC4)cc3c2)C1,enzyme activity,inhibitor,,1 µM,inhibition,-10%
